Only some compounds are listed: those with a hit (about 3% of all), similar ones and a draw of the others.
DDE Tn7 FP inh – DD(E)-Tn7 binding inhibition, primary FP screen | inhibition, % at 8.3 µM | 370,000 compounds, 0.13% hits | FP displacement of FITC-Tn7 peptide from fibrin DD(E); 0% = median of compound wells per plate;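 active means inhibition above the mean of compounds falling within the control limits plus 3 SD of them, cut at about 14% in these data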
Target sequence (P02675 whole entry, looked up): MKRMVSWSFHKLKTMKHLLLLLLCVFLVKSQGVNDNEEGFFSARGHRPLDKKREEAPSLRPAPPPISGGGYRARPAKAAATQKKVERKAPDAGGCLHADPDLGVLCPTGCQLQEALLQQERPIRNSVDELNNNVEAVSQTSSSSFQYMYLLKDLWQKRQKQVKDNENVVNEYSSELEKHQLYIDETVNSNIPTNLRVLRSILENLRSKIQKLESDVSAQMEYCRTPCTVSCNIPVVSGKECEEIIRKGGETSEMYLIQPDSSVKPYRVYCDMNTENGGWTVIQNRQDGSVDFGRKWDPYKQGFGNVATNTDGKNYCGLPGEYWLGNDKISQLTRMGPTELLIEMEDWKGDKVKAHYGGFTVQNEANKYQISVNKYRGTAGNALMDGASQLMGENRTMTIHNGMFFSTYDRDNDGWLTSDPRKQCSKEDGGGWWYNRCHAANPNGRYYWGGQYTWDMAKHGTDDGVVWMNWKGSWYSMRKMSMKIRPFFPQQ
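Test system: human clot-derived fibrin DD(E) complex / Quantity: 2 µM final DD(E) protein / Incubation: 10 min plus 3 h, room temperature / Measured by: fluorescence polarization / Benchmarks: high control of 10 µM Aha-Tn7 peptide / Replicates: singlicate testing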
PLCb3 inh – blocks human PLC-beta3 enzyme activity | 370,000 compounds, 0.18% hits | inhibition, % at 12.2 µM | Purified PLC-beta3, fluorogenic substrate, fluorescence; in the data active means inhibition above about 11%
CendR NRP1 mod – modulators of CendR peptide binding to human neuropilin-1 | O14786 | FAM-RPARPAR peptide binding to NRP-1, fluorescence polarization | inhibition, % at 25 µM | 360,000 compounds, 0.85% hits;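 active means inhibition or corrected inhibition above about 18%, plus a signal ratio from 0.5 to 1.5, limit read from the data, passing the limit was not always enough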
PLCg1 inh – blocks human PLC-gamma1 enzyme activity; purified PLC-gamma1, fluorogenic substrate, fluorescence; inhibition, % at 12.2 µM; 370,000 compounds, 0.84% hits; AID 720700
proKLK7 act – proKLK7 (human) activation, primary screen | purified proKLK7, EDANS-DABCYL substrate fluorescence; 100% is mature enzyme control, 0% vehicle | activation, % at 7 µM | 370,000 compounds, 0.9% hits;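 active means activation above the mean of all tested compounds plus 3 SD, computed per campaign excluding outliers beyond control limits, cut at about 13% in these data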
Tn6 DDE FP – disrupts Tn6 cyclic peptide binding to fibrin D-Dimer-E complex; AID 720509; 370,000 compounds, 0.21% hits; P02675; Fibrin DD(E) TRITC-Tn6 fluorescence polarization displacement; inhibition, % at 8.3 µM;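 active means inhibition above a per-campaign cutoff: mean of compounds within control limits plus 3 SD, cut at about 15% in these data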
PLCg1 ctr – counter-screen for PLC-beta3 inhibitors: inhibitors of human PLC-gamma1. shares compounds with PLCg1 inh. purified PLC-gamma1, fluorogenic substrate, fluorescence. inhibition, % at 12.3 µM. 3,300 compounds, 3.1% hits
PLCb3 confirm – confirmation of human PLC-beta3 inhibitors | shares compounds with PLCg1 inh | purified PLC-beta3, fluorogenic substrate fluorescence | inhibition, % at 12.3 µM | 3,300 compounds, 1% hits; in the data active means inhibition above about 11%
Hits are given with their value; . = inactive; / = not tested or not shown. Unless noted, no stated cut-off is given here; in the data, active means inhibition above about 9.5%; inactive means the rest.

SMILES	DDE Tn7 FP inh	PLCb3 inh	CendR NRP1 mod	PLCg1 inh	proKLK7 act	Tn6 DDE FP	PLCg1 ctr	PLCb3 confirm
COC(=O)c1ccc(NC(=O)CN2CCN(c3ccccn3)CC2)cc1	.	.	.	9.9	.	.	.	.
COC(=O)[C@]12C[C@H](CC(=O)NCc3cccs3)C(=O)N(Cc3ccco3)C1=C[C@H](C(C)(C)C)O[C@@H]2C	.	.	/	.	.	.	/	/
O=C1NC(=S)N/C1=C/c1cccnc1	.	.	.	11.3	.	.	.	.
CCCCn1c(CCCNC(=O)c2ccco2)nc2ccccc21	.	.	22.2	12.1	.	.	.	.
COc1ccc(/C=C/C(=O)OCC(=O)NCCCc2ccccc2)cc1OC	.	.	.	.	.	.	/	/
N#Cc1ccccc1S(=O)(=O)N1CCN(CC(O)CN2CCOCC2)CC1 (configuration not stated)	.	.	.	9.7	.	.	.	.
CCCOc1ccc(S(=O)(=O)NNC(=O)c2cc3ccccc3o2)cc1	.	.	.	.	.	.	/	/
O=C(CSc1nnc(COc2ccccc2)n1Cc1ccco1)Nc1ccc(OCc2ccccc2)cc1	.	.	/	.	.	.	/	/
CCCCN1C(=O)N2Cc3ccccc3C2CS1(=O)=O (configuration not stated)	.	.	/	.	.	.	/	/
O=C(N/C(=C\c1ccccc1)C(=O)N1CCCCCC1)c1ccccc1	.	.	.	9.6	.	.	.	.
Clc1cc(Cl)c2nc(N3CCCCC3)sc2c1	.	.	.	9.9	.	.	.	.
CCOC(=O)C1(Cc2ccc(OC)cc2)CCN(S(C)(=O)=O)CC1	.	.	.	.	.	.	/	/
Cc1ccc(C)c(NC2CCCCC2NS(=O)(=O)c2ccccc2)c1 (configuration not stated)	.	.	.	.	.	.	/	/
CC(CN1CCOCC1)OC(=O)c1cccc(Br)c1 (configuration not stated)	.	11.7	.	.	.	.	.	.
CC(C)(C)c1ccc(S(=O)(=O)N2CCCC2C(=O)N2CCN(c3ccccc3)CC2)cc1 (configuration not stated)	.	.	/	.	.	.	/	/
O=C(NNC(=O)c1ccncc1)Nc1ccc(N=Nc2ccccc2)cc1	.	.	.	12	.	.	.	.
O=C(Nc1ccc2c(c1)OCO2)c1cccc(S(=O)(=O)N2CCCC2)c1	.	11.1	.	.	.	.	.	.
O=C(O)/C(=C\c1cccc(OCc2ccccc2)c1)c1ccc(F)cc1	.	.	.	.	.	.	/	/
COc1ccc(-n2c(SCC(=O)Nc3ccc(S(=O)(=O)Nc4nccs4)cc3)nnc2-c2ccccc2)cc1	.	.	/	.	.	.	/	/
O=C(Nc1ccccc1Oc1ccccc1)NC1CCCCN(Cc2ccc(Cl)cc2)C1=O (configuration not stated)	.	.	/	.	.	.	/	/
CN(C)S(=O)(=O)c1cccc(C(=O)N/N=C\c2cccc(C#N)c2)c1	.	.	/	.	.	.	/	/
Clc1cccc(CNC2CCC23CCCCC3)c1 (configuration not stated)	.	.	/	.	/	.	/	/
Cc1ccccc1Nc1nc(N)nc(COC(=O)CCS(=O)(=O)c2ccccc2)n1	.	.	.	.	.	.	/	/
CCCNC(=S)N(Cc1ccccc1)Cc1nc2ccccc2c(=O)[nH]1	.	.	.	20	.	.	.	.
Cc1cc(C)cc(C(=O)OCCN(C)C2CN(Cc3cn(Cc4ccc([N+](=O)[O-])cc4)nn3)S(=O)(=O)C2)c1 (configuration not stated)	.	.	/	.	.	.	/	/
CCc1cccc2c1NC1(CCCC1)CC2C (configuration not stated)	.	.	.	10.3	.	.	.	.
OC(COC1CCCCC1)CN1CCN(c2ccccc2)CC1 (configuration not stated)	.	.	.	12.9	.	.	.	.
